Measurements as given in paper PMC11911394 (Nature Communications, 2025).
One block for each molecule: values may come before it.

Assays:
[1] = test system: nirFAST; assay: Characterization of nirFAST with prototypical FAST; type: physicochemical; settings: fluorogen bound to nirFAST
In short: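 His-tag-purified protein came from E. coli BL21(DE3) or Rosetta(DE3)pLysS, induced overnight with 1 mM IPTG at 16 °C and isolated on Ni-NTA. Spectra were recorded in PBS pH 7.4 at 25 °C on a plate reader. Quantum yield was measured in 96-well plates against a reference fluorogen:protein complex. Protein was 40 µM, with fluorogen usually 6 to 0.375 µM, giving >99% complex.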

[2] = test system: nirFAST; assay: nirFAST labeling kinetics in live HeLa cells; type: cell-based; settings: 10 µM fluorogen
[3] = test system: HeLa cells; assay: Cell viability assay; type: cell-based; settings: at the dose used for imaging; HeLa and HEK293T (Supplementary Fig. 8)
In short: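 HeLa cells were grown in MEM with phenol red, Glutamax I, 1 mM sodium pyruvate, 1% non-essential amino acids, 10% FBS and 1% penicillin–streptomycin at 37 °C and 5% CO₂. They were exposed to fluorogen at the indicated concentrations for 24 h. Viability was read as CellTiter-Glo luminescence on a plate reader, per kit protocol.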

[4] = test system: zebrafish larvae; assay: Imaging of injected nirFAST-expressing HEK293T cells in zebrafish larvae; type: in vivo, zebrafish (Danio rerio); settings: zebrafish larvae 4 dpf, 45 min of treatment
In short: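 HEK293T cells were transfected with a nirFAST-P2A-EGFP plasmid and, after 24 h, suspended at 10,000,000 cells/mL in serum-free DMEM. About 5–10 nL was microinjected near the heart of 2 dpf nacre larvae anesthetized with 0.02% MS-222. Larvae were raised at 28 °C, and green-positive ones were chosen. At 4 dpf they were incubated 45 min with fluorogen, anesthetized, mounted laterally in 0.8% low-melt agarose and imaged confocally.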

[5] = test system: LAMP1–mCherry–FIREtag and nir-FIREmate–KIF17; assay: nirCATCHFIRE control of lysosome positioning; type: cell-based; settings: HeLa cells co-expressing LAMP1–mCherry–FIREtag and nir-FIREmate–KIF17
[6] = type: physicochemical; settings: exciting with red light
In short: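 Steady-state UV-Vis absorption and fluorescence spectra were recorded on a plate reader in PBS pH 7.4 at 25 °C.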

SMILES: Cc1cc(/C=C2\SC(=S)NC2=O)c(C)cc1O [HBR-2,5DM]
fluorescence activation by nirFAST [1]: failed to activate efficiently the fluorescence

SMILES: Cc1cc(/C=C2\SC(=S)NC2=O)ccc1O [HMBR]
fluorescence activation by nirFAST [1]: failed to activate efficiently the fluorescence

FQY of assembly with nirFAST [1]: 37%
SMILES: Cc1cc(/C=C2\SC(=S)NC2=O)cc(C)c1O [HBR-3,5DM]

fluorescence of free fluorogen [6]: completely non-fluorescent
SMILES: COc1cc(/C=C/C=C2\SC(=S)NC2=O)cc(OC)c1O [HPAR-3,5DOM, (Z)-5-((E)-3-(4-hydroxy-3,5-dimethoxyphenyl)allylidene)-2-thioxothiazolidin-4-one]
time to complete labeling of nirFAST after fluorogen addition [2]: complete within twenty seconds | toxicity for mammalian cells [3]: non-toxic | detection of nirFAST-expressing HEK293T cells in larvae [4]: efficiently detected | effect on lysosome positioning [5]: displacement of lysosomes from the perinuclear region to the cell periphery

FQY of assembly with nirFAST [1]: 24%
SMILES: COc1cc(/C=C2\SC(=S)NC2=O)cc(OC)c1O [HBR-3,5DOM]
